Experiments:
MAO-A = MAO-A (Homo sapiens, UniProt P21397); assay: Activity at human MAO-A receptor at 10 uM; settings: read-out: Activity
[1] = target: Muscarinic acetylcholine receptor M3 (Homo sapiens) (UniProt P20309); assay: Activity at human M3 receptor at 10 uM
[2] = target: Sodium-dependent noradrenaline transporter (Homo sapiens) (UniProt P23975); assay: Activity at human NET receptor at 10 uM
[3] = target: Adenosine receptor A2a (Homo sapiens) (UniProt P29274); assay: Activity at human A2a receptor at 10 uM
[4] = target: C-C chemokine receptor type 1 (Homo sapiens) (UniProt P32246); assay: Activity at human CCR1 at 10 uM
[5] = target: C-C chemokine receptor type 2 (Homo sapiens) (UniProt P41597); assay: Activity at human CCR2b at 10 uM
[6] = target: C-C chemokine receptor type 5 (Homo sapiens) (UniProt P51681); assay: Activity at human CCR5 at 10 uM
[7] = target: Calcitonin gene-related peptide type 1 receptor (Homo sapiens) (UniProt Q16602); assay: Activity at human CGRP receptor at 10 uM
[8] = target: C-X-C chemokine receptor type 2 (Homo sapiens) (UniProt P25025); assay: Activity at human CXCR2 receptor at 10 uM
[9] = target: Endothelin-1 receptor (Homo sapiens) (UniProt P25101); assay: Activity at human ETA receptor at 10 uM
[10] = target: Growth hormone secretagogue receptor type 1 (Homo sapiens) (UniProt Q92847); assay: Activity at human GHS receptor at 10 uM
[11] = target: Neuromedin-K receptor (Homo sapiens) (UniProt P29371); assay: Activity at human NK3 receptor at 10 uM
[12] = target: Glucagon-like peptide 1 receptor (Homo sapiens) (UniProt P43220); assay: Activity at human GLP1 receptor at 10 uM
[13] = target: Glucagon-like peptide 2 receptor (Homo sapiens) (UniProt O95838); assay: Activity at human GLP2 receptor at 10 uM
[14] = target: Vasopressin V1b receptor (Homo sapiens) (UniProt P47901); assay: Activity at human V1B receptor at 10 uM
[15] = target: Pyroglutamylated RF-amide peptide receptor (Rattus norvegicus) (UniProt P83858); assay: Activity at rat GPR103 receptor at 10 uM
[16] = target: Prokineticin-2 (Rattus norvegicus) (UniProt Q8R413); assay: Activity at rat PK2 receptor at 10 uM
[17] = target: Urotensin-2 receptor (Mus musculus) (UniProt Q8VIH9); assay: Activity at mouse UT2 receptor at 10 uM
[18] = target: Delta-type opioid receptor (Homo sapiens, UniProt P41143); assay: Inhibition of human DOR
Mu-type opioid receptor = Mu-type opioid receptor (Homo sapiens, UniProt P35372); assay: Inhibition of human MOR
[19] = Apparent permeability across human Caco2 cells; format: ADME, cell-based; settings: Caco-2
[20] = Ratio of drug uptake in brain to plasma of Sprague-Dawley rat at 1 mg/kg, sc; format: ADME, organism-based; design: dose 1 mg/kg, route subcutaneous; settings: read-out: BPR
[21] = Ratio of drug uptake in brain to plasma of mouse; format: ADME, cell-free; settings: read-out: BPR
In short: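 Compound given sc or po; blood and brain sampled 30 or 60 min post-dose; total plasma and brain concentrations by protein precipitation (brain homogenised) and LC–MS/MS; brain values corrected for 2% blood contamination; brain/plasma ratio calculated.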

[22] = Metabolic stability in human liver microsomes; format: ADME, Microsome; settings: read-out: Stability
Rattus norvegicus [23] = assay: Volume of distribution at steady state in po dosed Sprague-Dawley rat; format: ADME, organism-based; settings: in vivo
Cytochrome P450 1A2 = Cytochrome P450 1A2 (Homo sapiens, UniProt P05177); assay: Inhibition of CYP1A2; format: ADME
[24] = Dissociation constant, pKa of the compound; format: physicochemical
Cannabinoid receptor 1 = Cannabinoid receptor 1 (Mus musculus, UniProt P47746); assay: Agonist activity at CB1 receptor in field-stimulated mouse vas deferens; format: functional, tissue-based
In short: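 Isolated mouse vas deferens under electrical field stimulation, used as an intact tissue assay of CB1 agonism at the native receptor.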

Rattus norvegicus [25] = assay: Toxicity in Sprague-Dawley rat carrageenan pain model assessed as hypoactivity at 0.35 to 1.4 mg/kg, sc; format: organism-based; design: dose 0.35-1.4 mg/kg, route subcutaneous; settings: in vivo
In short: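 Carrageenan-model rats given 0.35–1.4 mg/kg sc; hypoactivity scored 0 absent, 1 mild, 2 moderate, 3 severe; ptosis and exophthalmos also checked. n = 7; mean ± SEM; one-way ANOVA, Holm-Sidak versus vehicle.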

Sequence of Endothelin-1 receptor (Homo sapiens) (P25101 whole entry): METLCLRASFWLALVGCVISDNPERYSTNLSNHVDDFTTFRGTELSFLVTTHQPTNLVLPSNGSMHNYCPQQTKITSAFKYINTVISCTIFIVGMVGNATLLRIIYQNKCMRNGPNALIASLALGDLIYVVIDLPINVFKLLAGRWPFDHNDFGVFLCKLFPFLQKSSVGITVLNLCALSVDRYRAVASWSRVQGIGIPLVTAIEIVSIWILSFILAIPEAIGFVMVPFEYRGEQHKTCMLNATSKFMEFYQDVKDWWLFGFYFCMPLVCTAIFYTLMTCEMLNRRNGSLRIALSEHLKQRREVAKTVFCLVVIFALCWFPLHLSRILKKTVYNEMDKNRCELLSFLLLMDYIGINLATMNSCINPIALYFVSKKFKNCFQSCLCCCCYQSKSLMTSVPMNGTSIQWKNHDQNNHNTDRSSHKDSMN
Sequence of Vasopressin V1b receptor (Homo sapiens) (P47901 whole entry): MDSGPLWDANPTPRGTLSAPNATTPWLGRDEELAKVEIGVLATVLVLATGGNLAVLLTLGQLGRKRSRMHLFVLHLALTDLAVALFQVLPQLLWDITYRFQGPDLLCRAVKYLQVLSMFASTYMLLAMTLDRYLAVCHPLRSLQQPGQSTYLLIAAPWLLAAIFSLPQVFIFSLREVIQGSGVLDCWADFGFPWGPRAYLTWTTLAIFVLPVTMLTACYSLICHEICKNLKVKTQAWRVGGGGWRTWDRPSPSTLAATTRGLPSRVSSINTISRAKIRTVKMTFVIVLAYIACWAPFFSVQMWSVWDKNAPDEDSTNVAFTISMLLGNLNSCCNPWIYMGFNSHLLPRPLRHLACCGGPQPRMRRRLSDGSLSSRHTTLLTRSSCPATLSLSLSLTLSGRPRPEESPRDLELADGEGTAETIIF
Sequence of Prokineticin-2 (Rattus norvegicus) (Q8R413 whole entry): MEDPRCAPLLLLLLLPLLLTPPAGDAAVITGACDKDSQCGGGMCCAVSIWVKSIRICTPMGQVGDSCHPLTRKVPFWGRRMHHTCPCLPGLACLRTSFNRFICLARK
Sequence of C-C chemokine receptor type 5 (Homo sapiens) (P51681 whole entry, looked up): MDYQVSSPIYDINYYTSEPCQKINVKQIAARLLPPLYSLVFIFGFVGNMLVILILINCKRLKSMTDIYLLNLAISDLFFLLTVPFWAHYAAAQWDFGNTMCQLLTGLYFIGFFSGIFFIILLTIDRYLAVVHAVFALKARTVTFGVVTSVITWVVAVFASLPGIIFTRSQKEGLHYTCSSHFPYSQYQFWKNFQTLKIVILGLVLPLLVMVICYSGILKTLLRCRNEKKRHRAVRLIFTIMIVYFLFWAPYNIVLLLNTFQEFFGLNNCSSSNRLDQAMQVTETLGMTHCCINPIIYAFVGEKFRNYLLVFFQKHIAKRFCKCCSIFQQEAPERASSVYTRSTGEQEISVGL
Sequence of Sodium-dependent noradrenaline transporter (Homo sapiens) (P23975 whole entry): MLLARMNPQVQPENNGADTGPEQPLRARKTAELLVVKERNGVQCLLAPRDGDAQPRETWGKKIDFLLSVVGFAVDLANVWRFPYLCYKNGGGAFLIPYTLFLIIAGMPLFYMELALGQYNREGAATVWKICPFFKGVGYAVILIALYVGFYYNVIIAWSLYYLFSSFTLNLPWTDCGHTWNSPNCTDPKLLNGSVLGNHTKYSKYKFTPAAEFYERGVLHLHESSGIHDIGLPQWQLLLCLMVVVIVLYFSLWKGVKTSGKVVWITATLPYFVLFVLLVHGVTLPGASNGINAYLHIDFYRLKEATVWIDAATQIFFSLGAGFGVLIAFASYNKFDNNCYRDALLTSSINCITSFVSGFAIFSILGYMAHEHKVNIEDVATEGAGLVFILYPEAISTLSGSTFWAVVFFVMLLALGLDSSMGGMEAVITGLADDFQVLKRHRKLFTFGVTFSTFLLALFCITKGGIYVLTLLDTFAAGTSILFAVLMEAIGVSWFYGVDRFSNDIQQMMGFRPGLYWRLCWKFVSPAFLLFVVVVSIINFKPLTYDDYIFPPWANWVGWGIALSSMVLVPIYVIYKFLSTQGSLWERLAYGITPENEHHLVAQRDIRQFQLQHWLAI
Sequence of C-C chemokine receptor type 1 (Homo sapiens) (P32246 whole entry): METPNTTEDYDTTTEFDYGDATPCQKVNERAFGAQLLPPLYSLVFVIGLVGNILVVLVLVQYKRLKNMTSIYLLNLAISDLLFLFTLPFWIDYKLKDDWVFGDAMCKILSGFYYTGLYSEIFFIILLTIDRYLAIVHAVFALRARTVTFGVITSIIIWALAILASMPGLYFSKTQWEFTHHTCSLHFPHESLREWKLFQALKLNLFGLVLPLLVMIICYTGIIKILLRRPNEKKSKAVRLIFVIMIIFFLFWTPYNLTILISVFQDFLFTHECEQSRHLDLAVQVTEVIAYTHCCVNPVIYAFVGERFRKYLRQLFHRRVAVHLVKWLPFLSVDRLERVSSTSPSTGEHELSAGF
Sequence of Glucagon-like peptide 1 receptor (Homo sapiens) (P43220 whole entry): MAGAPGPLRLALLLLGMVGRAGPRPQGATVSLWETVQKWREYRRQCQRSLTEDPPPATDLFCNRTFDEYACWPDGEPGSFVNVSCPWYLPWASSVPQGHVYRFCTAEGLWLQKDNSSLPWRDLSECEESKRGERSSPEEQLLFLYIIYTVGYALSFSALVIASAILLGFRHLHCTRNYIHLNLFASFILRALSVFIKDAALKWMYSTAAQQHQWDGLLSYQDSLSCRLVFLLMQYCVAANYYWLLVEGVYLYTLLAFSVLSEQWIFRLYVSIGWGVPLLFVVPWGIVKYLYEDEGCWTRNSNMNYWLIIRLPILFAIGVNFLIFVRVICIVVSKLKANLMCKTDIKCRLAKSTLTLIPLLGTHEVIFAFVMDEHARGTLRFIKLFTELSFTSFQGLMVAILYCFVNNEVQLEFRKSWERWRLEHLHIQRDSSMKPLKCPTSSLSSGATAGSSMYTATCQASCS
Sequence of Adenosine receptor A2a (Homo sapiens) (P29274 whole entry): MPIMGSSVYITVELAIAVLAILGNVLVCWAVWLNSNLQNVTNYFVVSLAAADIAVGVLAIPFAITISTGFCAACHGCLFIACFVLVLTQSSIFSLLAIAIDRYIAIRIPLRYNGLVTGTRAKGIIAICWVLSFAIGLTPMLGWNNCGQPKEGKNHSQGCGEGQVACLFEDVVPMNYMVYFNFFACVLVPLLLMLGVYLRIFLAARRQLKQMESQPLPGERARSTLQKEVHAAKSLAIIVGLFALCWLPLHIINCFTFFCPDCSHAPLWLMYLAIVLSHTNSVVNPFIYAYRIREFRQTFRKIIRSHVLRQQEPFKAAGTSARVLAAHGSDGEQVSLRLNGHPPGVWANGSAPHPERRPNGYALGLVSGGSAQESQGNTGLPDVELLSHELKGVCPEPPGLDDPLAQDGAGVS
Sequence of Cytochrome P450 1A2 (P05177 whole entry): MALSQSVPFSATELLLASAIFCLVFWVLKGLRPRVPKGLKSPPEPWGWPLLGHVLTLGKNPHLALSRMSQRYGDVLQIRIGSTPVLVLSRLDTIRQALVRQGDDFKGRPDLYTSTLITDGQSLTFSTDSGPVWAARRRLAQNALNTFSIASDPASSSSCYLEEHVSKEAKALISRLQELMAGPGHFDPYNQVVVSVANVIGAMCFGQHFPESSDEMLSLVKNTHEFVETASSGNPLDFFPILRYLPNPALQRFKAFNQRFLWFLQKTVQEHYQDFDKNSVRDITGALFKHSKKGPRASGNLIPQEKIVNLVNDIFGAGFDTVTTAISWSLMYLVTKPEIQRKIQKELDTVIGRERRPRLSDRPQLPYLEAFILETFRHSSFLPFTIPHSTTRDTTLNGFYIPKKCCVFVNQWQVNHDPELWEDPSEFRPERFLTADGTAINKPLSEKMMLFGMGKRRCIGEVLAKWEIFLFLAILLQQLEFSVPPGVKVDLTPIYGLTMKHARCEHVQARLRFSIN
Sequence of Cannabinoid receptor 1 (P47746 whole entry): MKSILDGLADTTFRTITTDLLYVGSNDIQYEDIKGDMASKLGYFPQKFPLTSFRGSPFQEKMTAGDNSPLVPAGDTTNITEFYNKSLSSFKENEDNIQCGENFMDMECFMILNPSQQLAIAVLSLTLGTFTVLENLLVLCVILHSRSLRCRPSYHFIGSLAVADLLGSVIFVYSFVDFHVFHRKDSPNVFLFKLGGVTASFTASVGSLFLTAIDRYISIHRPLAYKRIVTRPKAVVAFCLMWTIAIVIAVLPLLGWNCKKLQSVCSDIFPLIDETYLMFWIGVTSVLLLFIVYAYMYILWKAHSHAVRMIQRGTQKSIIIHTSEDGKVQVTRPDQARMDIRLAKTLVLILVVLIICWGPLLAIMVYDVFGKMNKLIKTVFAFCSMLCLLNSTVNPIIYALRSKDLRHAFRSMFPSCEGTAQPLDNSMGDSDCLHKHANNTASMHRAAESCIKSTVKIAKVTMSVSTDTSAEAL
Sequence of MAO-A (P21397 whole entry): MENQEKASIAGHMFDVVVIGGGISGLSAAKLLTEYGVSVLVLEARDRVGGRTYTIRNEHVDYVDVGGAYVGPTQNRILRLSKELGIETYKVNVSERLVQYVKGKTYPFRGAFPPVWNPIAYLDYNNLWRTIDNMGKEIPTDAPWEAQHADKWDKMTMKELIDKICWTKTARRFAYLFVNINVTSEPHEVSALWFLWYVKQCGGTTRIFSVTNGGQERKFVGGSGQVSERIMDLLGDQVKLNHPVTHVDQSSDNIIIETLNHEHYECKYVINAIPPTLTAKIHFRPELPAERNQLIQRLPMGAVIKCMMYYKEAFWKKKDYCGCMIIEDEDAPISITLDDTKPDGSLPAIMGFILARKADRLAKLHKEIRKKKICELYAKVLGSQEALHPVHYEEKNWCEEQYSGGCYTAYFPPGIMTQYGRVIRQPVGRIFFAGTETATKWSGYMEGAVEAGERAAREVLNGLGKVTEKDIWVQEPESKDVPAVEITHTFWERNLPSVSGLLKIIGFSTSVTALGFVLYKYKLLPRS

CCS(=O)(=O)n1c2c(c3cc(C(=O)N4CCC(C)CC4)ccc31)CN(C1CCOCC1)CC2
activity at 10 µM (MAO-A): < 50% | Activity [1]: < 50% | Activity [2]: < 50% | Activity [3]: < 50% | Activity [4]: < 50% | Activity [5]: < 50% | Activity [6]: < 50% | Activity [7]: < 50% | Activity [8]: < 50% | Activity [9]: < 50% | Activity [10]: < 50% | Activity [11]: < 50% | Activity [12]: < 50% | Activity [13]: < 50% | Activity [14]: < 50% | Activity [15]: < 50% | Activity [16]: < 50% | Activity [17]: < 50% | IC50 [18]: > 10 µM | IC50 (Mu-type opioid receptor): > 10 µM | Papp [19]: 13 ×10⁻⁶ cm/s | Kp [20]: 0.07 | Kp [21]: 0.05 | microsomal CLint [22]: 52 µL/min/mg | Vdss (Rattus norvegicus [23]): 1.2 L/kg | IC50 (Cytochrome P450 1A2): > 20 µM | pKa [24]: 6.9 | IC50 (Cannabinoid receptor 1): 0.0019 µM | Activity (Rattus norvegicus [25]): Non-toxic
